The target of this assay is T1, Heat shock factor protein 1 (Homo sapiens) (UniProt Q00613).
T1 sequence (whole entry): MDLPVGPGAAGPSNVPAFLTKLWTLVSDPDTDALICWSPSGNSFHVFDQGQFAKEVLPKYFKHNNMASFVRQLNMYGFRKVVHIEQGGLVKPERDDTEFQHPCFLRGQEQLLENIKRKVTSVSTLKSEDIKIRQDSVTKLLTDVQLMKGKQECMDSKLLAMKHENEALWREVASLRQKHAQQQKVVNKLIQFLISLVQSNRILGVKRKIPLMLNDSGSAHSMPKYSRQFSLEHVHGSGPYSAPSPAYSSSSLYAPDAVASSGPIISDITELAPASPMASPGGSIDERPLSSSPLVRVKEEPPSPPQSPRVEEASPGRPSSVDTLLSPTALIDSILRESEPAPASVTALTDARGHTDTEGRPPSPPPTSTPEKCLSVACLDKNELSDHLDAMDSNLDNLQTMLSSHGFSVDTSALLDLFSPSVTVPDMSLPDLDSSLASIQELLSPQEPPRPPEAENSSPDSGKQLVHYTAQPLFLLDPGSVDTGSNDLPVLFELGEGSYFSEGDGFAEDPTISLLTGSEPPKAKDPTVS
Nature of the assay: Activation of HSF1 in human L132 cells assessed as increase in HSP27 protein levels at 3 uM by immunoblotting analysis. The format is cell-based. The following applies: TDE = time-dependent effect. The method in brief:
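L132 cells treated at 3 μM for 12 h, or at various doses for 12 h, or at 3 μM over a time course. Lysates resolved by SDS-PAGE, blotted to nitrocellulose, milk-blocked, primary antibodies 18 h at 4 °C, ECL detection. HSP27, HSP70 and Ser326-phospho-HSF1 bands normalized to loading control; ≥3 independent experiments; celastrol 1 μM positive control.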
Background: In western blotting, separated proteins are transferred to a membrane and probed.

Regarding `COc1cc(/C=C/CO)ccc1O` [CONIFERYL ALCOHOL], the Activity result was “Tde”.

(Values after ChEMBL document CHEMBL4190282, “The Conjugated Double Bond of Coniferyl Aldehyde Is Essential for Heat Shock Factor 1 Mediated Cytotoprotection” (J Nat Prod, 2017).)
